Measurements: ChEMBL document CHEMBL3244243, “Mitomycin antibiotics. Synthesis and activity of 1,2-disubstituted mitosenes” (J Med Chem, 1977)
Active and inactive are the calls of the source. The calls are words filed in the database; no cut-off is given here.

How the values were obtained:
Micrococcus luteus = experiment: Antibacterial activity against Sarcina lutea assessed as zone of inhibition by disk-plate assay; assay type: functional
Klebsiella pneumoniae = experiment: Antibacterial activity against Klebsiella pneumoniae assessed as zone of inhibition by disk-plate assay; assay type: functional
Escherichia coli [1] = experiment: Antibacterial activity against Escherichia coli K-12 assessed as zone of inhibition by disk-plate assay; assay type: functional
[2] = system: Mycolicibacterium smegmatis; experiment: Antibacterial activity against Mycobacterium smegmatis 607 assessed as zone of inhibition by disk-plate assay; assay type: functional
Staphylococcus aureus [3] = experiment: Antibacterial activity against Staphylococcus aureus 209P assessed as zone of inhibition by disk-plate assay; assay type: functional
[4] = Induction of lambda-bacteriophage expression in Escherichia coli assessed as induction of plaques at 3.1 ug/ml relative to control; assay type: functional, Enterobacteria phage lambda
Enterococcus faecalis = experiment: Antibacterial activity against Streptococcus faecalis P1377 assessed as zone of inhibition by disk-plate assay; assay type: functional
Escherichia coli [5] = experiment: Antibacterial activity against Escherichia coli B A9885 assessed as zone of inhibition by disk-plate assay; assay type: functional
[6] = (§1) Induction of lambda-bacteriophage expression in Escherichia coli assessed as induction of plaques at 0.2 ug/ml relative to control; assay type: functional, Enterobacteria phage lambda
Staphylococcus aureus [7] = experiment: Antibacterial activity against Staphylococcus aureus Smith P assessed as zone of inhibition by disk-plate assay; assay type: functional
[8] = (§2) Induction of lambda-bacteriophage expression in Escherichia coli assessed as induction of plaques at 0.8 ug/ml relative to control; assay type: functional, Enterobacteria phage lambda
Bacillus subtilis = experiment: Antibacterial activity against Bacillus subtilis assessed as zone of inhibition by disk-plate assay; assay type: functional
Escherichia coli [9] = experiment: Toxicity in lambda-bacteriophage infected Escherichia coli at 0.05 ug/ml; assay type: organism-based; conditions: in vivo
Escherichia coli [10] = experiment: Toxicity in lambda-bacteriophage infected Escherichia coli at 0.0125 ug/ml; assay type: organism-based; conditions: in vivo
P388 [11] = experiment: Antitumor activity against mouse P388 cells allografted CDF mouse assessed as increase in maximum survival time at 3.2 mg/kg treated on days 1 and 5 following tumor implantation relative to saline treated control; assay type: functional
Procedure, shortened: (§3)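 Male CDF mice implanted intraperitoneally with 10⁶ P388 ascites leukemia cells; compound given on days 1 and 5 after tumor inoculum. Increase in maximum survival time calculated against saline-treated controls. Six mice per treated group, ten mice in the control group.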

[12] = Induction of lambda-bacteriophage expression in Escherichia coli assessed as induction of plaques at 0.0125 ug/ml relative to control; assay type: functional, Enterobacteria phage lambda
Escherichia coli [13] = experiment: Toxicity in lambda-bacteriophage infected Escherichia coli at 0.2 ug/ml; assay type: organism-based; conditions: in vivo
Escherichia coli [14] = experiment: Toxicity in lambda-bacteriophage infected Escherichia coli at 0.8 ug/ml; assay type: organism-based; conditions: in vivo
[15] = system: Enterobacteria phage lambda; experiment: as §1; assay type: functional
[16] = system: Enterobacteria phage lambda; experiment: (§4) Induction of lambda-bacteriophage expression in Escherichia coli assessed as induction of plaques at 0.05 ug/ml relative to control; assay type: functional
[17] = system: Enterobacteria phage lambda; experiment: as §2; assay type: functional
[18] = Induction of lambda-bacteriophage expression in Escherichia coli assessed as induction of plaques at 0.003 ug/ml relative to control; assay type: functional, Enterobacteria phage lambda
Escherichia coli [19] = experiment: Toxicity in lambda-bacteriophage infected Escherichia coli at 3.1 ug/ml; assay type: organism-based; conditions: in vivo
P388 [20] = experiment: Antitumor activity against mouse P388 cells allografted CDF mouse assessed as increase in maximum survival time at 12.8 mg/kg treated on days 1 and 5 following tumor implantation relative to saline treated control; assay type: functional, organism-based; parameters: dose 12.8 mg/kg
Procedure, shortened: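 CDF male mice inoculated intraperitoneally with 10⁶ P388 ascites leukemia cells. Compound given at 12.8 mg/kg on days 1 and 5 after tumor inoculum. Six mice per compound group and ten mice in the saline control group. Read-out is percent increase in maximum survival time over the saline controls.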

[21] = as §4; assay type: functional, Enterobacteria phage lambda
P388 [22] = experiment: Antitumor activity against mouse P388 cells allografted CDF mouse assessed as increase in maximum survival time at 6.4 mg/kg treated on days 1 and 5 following tumor implantation relative to saline treated control; assay type: functional; procedure, shortened: as §3

Structure (SMILES) | diameter of the inhibition zone (DIZ) (Micrococcus luteus) [mm] | diameter of the inhibition zone (DIZ) (Klebsiella pneumoniae) [mm] | diameter of the inhibition zone (DIZ) (Escherichia coli [1]) [mm] | diameter of the inhibition zone (DIZ) [2] [mm] | diameter of the inhibition zone (DIZ) (Staphylococcus aureus [3]) [mm] | Ratio [4] | diameter of the inhibition zone (DIZ) (Enterococcus faecalis) [mm] | diameter of the inhibition zone (DIZ) (Escherichia coli [5]) [mm] | Ratio [6] | diameter of the inhibition zone (DIZ) (Staphylococcus aureus [7]) [mm] | Ratio [8] | diameter of the inhibition zone (DIZ) (Bacillus subtilis) [mm] | Ratio [12] | Activity (Escherichia coli [14]) | Ratio [18] | also measured
COC1=C(C)C(=O)c2c(c(COC(N)=O)c3n2CC[C@H]3O)C1=O | 14 | 0 | 0 | 0 | 17 | 6.9 | 17 | 0 | 1.3 | 17 | 2.9 | 19 | – | – | – | –
COC1=C(C)C(=O)c2c(c(COC(N)=O)c3n2C[C@@H](NC(C)=O)[C@H]3OC(C)=O)C1=O | 9 | 0 | 0 | 0 | 5 | 1.6 | 0 | 0 | 0.8 | 5 | 1.1 | 0 | – | – | – | –
COC1=C(C)C(=O)C2=C(C1=O)[C@@H](COC(N)=O)[C@@]1(OC)[C@H]3N[C@H]3CN21 [MITOMYCIN A] | >25 | 16 | 8 | 21 | 23 | – | 21 | 13 | – | 24 | – | >22 | 31.1 | Toxic | 7.4 | Activity (Escherichia coli [9]): Toxic; Activity (Escherichia coli [10]): Toxic; survival at 3.2 mg/kg (P388 [11]): 80%; Activity (Escherichia coli [13]): Toxic; Activity [15]: Active; Activity [16]: Active; Activity [17]: Active
COC1=C(C)C(=O)c2c(c(COC(N)=O)c3n2C[C@@H](N)[C@H]3O)C1=O | 9 | 0 | 0 | 4 | 9 | 16.7 | 6 | 2 | 1.4 | 11 | 4.1 | 8 | – | Toxic | – | Activity (Escherichia coli [19]): Toxic
CNC(=O)OCc1c2c(n3c1[C@H](NC(C)=O)[C@H](OC(C)=O)C3)C(=O)C(C)=C(OC)C2=O (relative stereo) | 13 | 0 | 0 | 0 | 13 | – | 13 | 0 | 1.1 | 15 | 1.6 | 14 | 1.2 | – | 1.6 | Activity (P388 [20]): inactive; Ratio [21]: 1.4
COC1=C(C)C(=O)c2c(c(COC(N)=O)c3n2CC[C@H]3OC(C)=O)C1=O | 14 | 0 | 0 | 7 | 15 | 24.5 | 16 | 1 | 4.3 | 17 | 13.2 | 23 | – | – | – | survival at 6.4 mg/kg (P388 [22]): 65%
